Measured values reported in the array DNA melting data of Ke et al. (doi:10.1101/2024.01.08.574731).

Tests used:
[1] = melting temperature; fluorescence melt of hairpins on a sequencing array, two-state fit, raised by 9.35 °C to match UV melts; settings: sodium 0.088 M
Method in brief: (§1)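 Melting temperature and folding enthalpy were obtained by bootstrapped two-state fitting. Fits used Cy3 fluorescence of library hairpins with annealed Cy3 and quencher oligos on a sequenced MiSeq flow cell, imaged in 50 mM Na-HEPES pH 8.0, 25 mM NaCl in 2.5 °C steps up to 60 °C and normalised to pre-quench Cy3 and control constructs. Four replicates were combined by inverse-variance weighting, and fitted temperatures were raised by 9.35 °C to match UV melts.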

[2] = folding enthalpy; higher = less favourable; fluorescence melt of hairpins on a sequencing array, two-state fit; settings: sodium 0.088 M
Method in brief: as §1

Sequence	Tm [1]	folding enthalpy [2]
GTTTTGGGAAACTAGAAC (((.(.(....).).)))	23.7 °C	-7.83 kcal/mol
GTTTTTACGAAAGTAAAC (((..(((....))))))	29.9 °C	-17.1 kcal/mol
GTTTTTCGAAAGAAGAAC (((.(((....))).)))	37.3 °C	-32.5 kcal/mol
GTTTTTGCGAAAGCAAAC (((..(((....))))))	35.2 °C	-11.9 kcal/mol
TAAGGGAAACCTTA (((((....)))))	29.1 °C	-10.6 kcal/mol
TAATCGAAAGATTA (((((....)))))	38.9 °C	-15.2 kcal/mol
TACACGAAAGTGTA (((((....)))))	57.8 °C	-13.7 kcal/mol
TACGGGAAACCGTA (((((....)))))	48.5 °C	-15.8 kcal/mol
TAGATGAAAATCTA (((((....)))))	26.1 °C	-10.1 kcal/mol
TAGCTGAAAAGCTA (((((....)))))	46.9 °C	-14.6 kcal/mol
TAGGAGAAATCCTA (((((....)))))	25.9 °C	-8.63 kcal/mol
TAGGCGAAAGCCTA (((((....)))))	65.5 °C	-12.2 kcal/mol
TAGTCGAAAGACTA (((((....)))))	49.6 °C	-17.4 kcal/mol
TAGTTGAAAAACTA (((((....)))))	27.4 °C	-11.8 kcal/mol
TATGCGAAAGCATA (((((....)))))	60.1 °C	-13.6 kcal/mol
TATTCGAAAGAATA (((((....)))))	36.7 °C	-14.3 kcal/mol
TCAACGAAAGTTGA (((((....)))))	52 °C	-17.5 kcal/mol
TCCCAGAAATGGGA (((((....)))))	43.8 °C	-15.9 kcal/mol
TCCTTGAAAAAGGA (((((....)))))	35.1 °C	-11.1 kcal/mol
TCGAAGAAATTCGA (((((....)))))	38.7 °C	-11.1 kcal/mol
TCGCTGAAAAGCGA (((((....)))))	68.8 °C	-17.4 kcal/mol

Sequence	Tm [1]	folding enthalpy [2]
TCGTAGAAATACGA (((((....)))))	41.3 °C	-11.6 kcal/mol
TCTCGGAAACGAGA (((((....)))))	47.9 °C	-19.6 kcal/mol
TCTGGGAAACCAGA (((((....)))))	47.1 °C	-15 kcal/mol
TCTTCGAAAGAAGA (((((....)))))	45.8 °C	-18.8 kcal/mol
TGAAAGAAATTTCA (((((....)))))	26.4 °C	-5.86 kcal/mol
TGATCGAAAGATCA (((((....)))))	51.3 °C	-21 kcal/mol
TGCGGGAAACCGCA (((((....)))))	66.5 °C	-15.7 kcal/mol
TGCTCGAAAGAGCA (((((....)))))	67.7 °C	-17.9 kcal/mol
TGGCAGAAATGCCA (((((....)))))	54.2 °C	-23.3 kcal/mol
TGGGAGAAATCCCA (((((....)))))	40.7 °C	-19.5 kcal/mol
TGGTAGAAATACCA (((((....)))))	36.8 °C	-12.8 kcal/mol
TGTAAGAAATTACA (((((....)))))	20.6 °C	-7.98 kcal/mol
TGTAGGAAACTACA (((((....)))))	36.9 °C	-16.9 kcal/mol
TGTTGGAAACAACA (((((....)))))	42.9 °C	-18.5 kcal/mol
TGTTTGAAAAAACA (((((....)))))	29.3 °C	-8.4 kcal/mol
TTAGTGAAAACTAA (((((....)))))	27.8 °C	-8.57 kcal/mol
TTATGGAAACATAA (((((....)))))	22.8 °C	-8.55 kcal/mol
TTCCCGAAAGGGAA (((((....)))))	56.1 °C	-24 kcal/mol
TTCCTGAAAAGGAA (((((....)))))	39.9 °C	-15 kcal/mol
TTGTAGAAATACAA (((((....)))))	24.9 °C	-6.32 kcal/mol
TTTCCGAAAGGAAA (((((....)))))	49.3 °C	-19 kcal/mol
